Data: ChEMBL document CHEMBL2407023, “trans-Resveratrol in Gnetum gnemon protects against oxidative-stress-induced endothelial senescence” (J Nat Prod, 2013)
The source made the active and inactive calls. The rule behind the calls is not given here.

Tests used:
HUVEC [1] = assay: Induction of mitochondrial biogenesis in H2O2-induced HUVEC at 100 umol/L pretreated for 1 day followed by compound washout and H2O2-treatment measured after 10 days by MitoTracker Red staining-based assay; format: functional, cell-based; conditions: Homo sapiens
Procedure, shortened: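 HUVEC were grown in chamber slides to 80% confluence and treated with compound at 100 μmol/L plus H2O2. At 10 days after H2O2, cells were stained 15 min with 100 nM MitoTracker Red CMXRos in prewarmed medium. Nuclei were counterstained with DAPI and cells imaged by fluorescence microscopy.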

HUVEC [2] = assay: Effect on eNOS expression in H2O2-induced HUVEC pretreated for 1 day followed by compound washout and H2O2-treatment measured after 10 days by immunoblotting analysis; format: functional, cell-based; conditions: Homo sapiens
Procedure, shortened: (§1)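 HUVEC at PDL 10−11 were pretreated 1 day with compound at 100 μmol/L in EGM-2 (vehicle 0.05% DMSO). Cells were washed and exposed to 100 μmol/L H2O2 for 1 h. They were then reseeded and cultured 10 days with compound. Lysates were made in Tris/NP40/SDS buffer with protease and phosphatase inhibitors and immunoblotted. β-actin was the loading reference, with ECL detection.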

[3] = molecular target: T1, NAD-dependent protein deacetylase sirtuin-1 (Homo sapiens) (UniProt Q96EB6); assay: Induction of SIRT1-mediated TFAM expression in H2O2-induced HUVEC pretreated for 1 day followed by compound washout and H2O2-treatment measured after 10 days by RT-PCR analysis; format: cell-based
T1 sequence (whole entry): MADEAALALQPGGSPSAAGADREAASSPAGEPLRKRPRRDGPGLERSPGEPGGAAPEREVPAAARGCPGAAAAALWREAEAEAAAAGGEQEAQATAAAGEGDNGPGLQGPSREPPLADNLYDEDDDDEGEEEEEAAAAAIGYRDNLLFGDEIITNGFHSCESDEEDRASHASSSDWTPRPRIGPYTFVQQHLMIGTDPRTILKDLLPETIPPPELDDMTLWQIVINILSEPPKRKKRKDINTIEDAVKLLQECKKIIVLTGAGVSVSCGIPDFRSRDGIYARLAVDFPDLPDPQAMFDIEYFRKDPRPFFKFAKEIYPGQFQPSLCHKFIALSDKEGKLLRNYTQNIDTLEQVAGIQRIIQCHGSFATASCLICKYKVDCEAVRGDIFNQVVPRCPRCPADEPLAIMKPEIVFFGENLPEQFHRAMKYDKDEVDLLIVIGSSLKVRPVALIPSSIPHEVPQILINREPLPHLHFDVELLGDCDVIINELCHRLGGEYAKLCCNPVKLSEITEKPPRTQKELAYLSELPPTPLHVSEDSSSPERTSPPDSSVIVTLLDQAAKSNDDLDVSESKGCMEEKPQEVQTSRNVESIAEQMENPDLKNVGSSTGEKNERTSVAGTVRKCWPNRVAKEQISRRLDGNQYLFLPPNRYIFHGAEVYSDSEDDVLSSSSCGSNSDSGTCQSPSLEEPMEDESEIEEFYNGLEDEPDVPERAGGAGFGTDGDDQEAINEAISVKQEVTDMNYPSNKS
Procedure, shortened: (§2)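 HUVEC were treated with compound at 100 μmol/L and H2O2 as in the senescence protocol. Total RNA was DNase-treated, then reverse transcribed with random hexamers and oligo d(T). mRNA was quantified by SYBR green real-time PCR relative to β-actin. Primer quality was checked by dissociation curves, standard-curve slopes and no-RT reactions.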

HUVEC [4] = assay: Inhibition of H2O2-induced HUVEC senescence pretreated for 1 day followed by compound washout and H2O2-treatment measured after 10 days by SA-beta galactosidase staining-based assay; format: functional, cell-based; conditions: Homo sapiens
Procedure, shortened: (§3)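 HUVEC at PDL 10−11 were grown to 80% confluence and pretreated 1 day with compound at 100 μmol/L (vehicle 0.05% DMSO). After washing, they received 100 μmol/L H2O2 for 1 h and were reseeded at 1 × 10^6 per dish. Culture continued 10 days with compound. Fixed cells were scored for SA-βgal-positive proportion, with hematoxylin counterstain for morphology; n = 3.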

[5] = molecular target: T1, NAD-dependent protein deacetylase sirtuin-1 (Homo sapiens); assay: Activation of SIRT1 (unknown origin) by fluorescence assay
Procedure, shortened: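 HUVEC exposed to compounds at 100 μmol/L were assayed for SIRT1 activity with a fluorescent SIRT1 activity kit, following the manufacturer's protocol. NAD+ was the positive control. Comparison was against vehicle control, n = 3.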

HUVEC [6] = assay: Effect on PAI-1 expression in H2O2-induced HUVEC pretreated for 1 day followed by compound washout and H2O2-treatment measured after 10 days by immunoblotting analysis; format: functional, cell-based; conditions: Homo sapiens; procedure, shortened: as §1
[7] = molecular target: T1, NAD-dependent protein deacetylase sirtuin-1 (Homo sapiens); assay: Induction of SIRT1-mediated NRF-1 expression in H2O2-induced HUVEC pretreated for 1 day followed by compound washout and H2O2-treatment measured after 10 days by RT-PCR analysis; format: cell-based; procedure, shortened: as §2
HUVEC [8] = assay: Effect on p53 expression in H2O2-induced HUVEC pretreated for 1 day followed by compound washout and H2O2-treatment measured after 10 days by immunoblotting analysis; format: functional, cell-based; conditions: Homo sapiens; procedure, shortened: as §1
HUVEC [9] = assay: Inhibition of H2O2-induced HUVEC senescence assessed as change in cellular morphology pretreated for 1 day followed by compound washout and H2O2-treatment measured after 10 days by hematoxylin staining-based assay; format: functional, cell-based; conditions: Homo sapiens; procedure, shortened: as §3
HUVEC [10] = assay: Effect on SIRT1 expression in H2O2-induced HUVEC pretreated for 1 day followed by compound washout and H2O2-treatment measured after 10 days by immunoblotting analysis; format: functional, cell-based; conditions: Homo sapiens; procedure, shortened: as §1

Activity [3]: Active | inhibition (HUVEC [4]): Active | Activity [5]: Active | Activity [7]: Active
SMILES: Oc1ccc(/C=C/c2cc(O)cc(O)c2)cc1
Activity (HUVEC [1]): Active | Activity (HUVEC [2]): Active | Activity (HUVEC [6]): Active | Activity (HUVEC [8]): Active | inhibition (HUVEC [9]): Active | Activity (HUVEC [10]): Active
